Reference: ChEMBL document CHEMBL4837264, “Rational Design, Optimization, and Biological Evaluation of Novel MEK4 Inhibitors against Pancreatic Adenocarcinoma” (ACS Med Chem Lett, 2021)
Calls of active or inactive are those of the source. The rule behind the calls is not given here.

How the values were obtained:
Cytochrome P450 2D6 = Cytochrome P450 2D6 (Homo sapiens, UniProt P10635); assay: Inhibition of CYP2D6 (unknown origin); type: ADME
[1] = target: T1, Dual specificity mitogen-activated protein kinase kinase 5 (Homo sapiens) (UniProt Q13163); assay: Inhibition of human wild type partial length MEK5 (L98 to P448 residues) expressed in mammalian expression system at 1 uM measured by Kinomescan assay
T1 sequence (whole entry): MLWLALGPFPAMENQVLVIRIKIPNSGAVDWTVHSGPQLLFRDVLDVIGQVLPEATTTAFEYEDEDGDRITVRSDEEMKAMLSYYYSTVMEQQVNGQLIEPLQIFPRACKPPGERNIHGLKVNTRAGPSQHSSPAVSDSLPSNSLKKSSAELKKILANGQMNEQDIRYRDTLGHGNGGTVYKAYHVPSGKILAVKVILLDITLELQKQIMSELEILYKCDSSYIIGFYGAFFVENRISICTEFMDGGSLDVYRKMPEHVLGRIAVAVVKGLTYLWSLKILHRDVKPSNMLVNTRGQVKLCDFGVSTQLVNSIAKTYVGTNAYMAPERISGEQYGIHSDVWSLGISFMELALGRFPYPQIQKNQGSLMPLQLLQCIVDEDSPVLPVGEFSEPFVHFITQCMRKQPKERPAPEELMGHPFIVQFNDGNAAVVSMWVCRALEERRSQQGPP

[2] = target: T2, Dual specificity mitogen-activated protein kinase kinase 7 (Homo sapiens) (UniProt O14733); assay: Inhibition of human MEK7 in human HEK293T cells assessed as decrease of MEK7 expression in presence of anisomycin at 100 uM measured after 5 hrs by Western blot assay; type: cell-based
T2 sequence (whole entry): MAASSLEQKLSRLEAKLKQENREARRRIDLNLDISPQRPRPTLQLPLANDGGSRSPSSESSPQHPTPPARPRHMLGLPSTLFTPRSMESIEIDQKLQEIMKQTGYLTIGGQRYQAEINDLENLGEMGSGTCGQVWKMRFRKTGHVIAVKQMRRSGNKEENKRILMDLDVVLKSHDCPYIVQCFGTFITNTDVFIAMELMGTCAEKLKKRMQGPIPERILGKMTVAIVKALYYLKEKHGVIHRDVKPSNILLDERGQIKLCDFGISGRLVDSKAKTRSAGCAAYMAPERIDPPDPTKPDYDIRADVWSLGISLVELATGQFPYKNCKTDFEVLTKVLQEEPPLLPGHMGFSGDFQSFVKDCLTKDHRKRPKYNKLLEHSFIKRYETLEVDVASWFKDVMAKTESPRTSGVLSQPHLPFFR
Summary of the method: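 HEK293T cells pretreated with anisomycin (3 μg/mL) for 45 min, then exposed to inhibitor (100 μM) for 5 h. MEK7 levels were read by Western blot with HSP90 as loading control. Blots are representative of at least three biological replicates.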

HPAF-II [3] = assay: Antiproliferative activity against human HPAF-II cells assessed as inhibition of cell proliferation measured after 72 hrs; type: functional, cell-based
Summary of the method: (§1)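 Cells (~30,000; HEK293T, or pancreatic CD18 and MiaPaCa2) exposed to DMSO or a range of inhibitor doses for 72 h, then trypsinized and counted. Counts normalized to the DMSO control. Mean ± SD; three biological replicates; one-way ANOVA.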

[4] = target: T2, Dual specificity mitogen-activated protein kinase kinase 7 (Homo sapiens); assay: Inhibition of human wild type full length MEK7 (M1 to R417 residues) expressed in mammalian expression system at 10 uM measured by Kinomescan assay
[5] = target: Mitogen-activated protein kinase 8 (Homo sapiens) (UniProt P45983); assay: Inhibition of wild type full length human JNK1 (M1 to Q384 residues) expressed in mammalian expression system at 10 uM measured by Kinomescan assay
Summary of the method: (§2)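 Kinome-wide binding scan on the scanEDGE DiscoverX platform, covering 97 kinases, each tested at a single compound concentration of 10 μM.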

[6] = target: T3, Dual specificity mitogen-activated protein kinase kinase 6 (Homo sapiens) (UniProt P52564); assay: Inhibition of human wild type partial length MEK6 (K36 to D344 residues) expressed in bacterial expression system at 10 uM measured by Kinomescan assay; summary of the method: as §2
T3 sequence (whole entry): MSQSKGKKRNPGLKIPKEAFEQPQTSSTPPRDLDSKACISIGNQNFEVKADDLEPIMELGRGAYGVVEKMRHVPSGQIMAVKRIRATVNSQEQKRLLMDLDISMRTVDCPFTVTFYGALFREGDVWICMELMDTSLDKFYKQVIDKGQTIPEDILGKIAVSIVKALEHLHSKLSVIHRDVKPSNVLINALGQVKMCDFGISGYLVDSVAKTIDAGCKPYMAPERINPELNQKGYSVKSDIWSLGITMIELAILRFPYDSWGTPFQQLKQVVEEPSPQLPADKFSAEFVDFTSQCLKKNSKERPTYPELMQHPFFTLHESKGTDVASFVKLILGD

[7] = target: Serine/threonine-protein kinase B-raf (Homo sapiens) (UniProt P15056); assay: Inhibition of wild type partial length human BRAF (S429 to E741) expressed in mammalian expression system at 10 uM measured by Kinomescan assay; summary of the method: as §2
[8] = target: Dual specificity mitogen-activated protein kinase kinase 2 (Homo sapiens) (UniProt P36507); assay: Inhibition of human MEK2 in human MIA PaCa-2 cells assessed as decrease of p42/44 MAPK phosphorylation in presence of U0126 at 10 uM measured after 5 hrs by Westren blot assay; type: cell-based
Summary of the method: (§3)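 CD18 or MiaPaCa2 cells pretreated with U0126 (1 or 5 μM) for 1 h, then MEK4 inhibitor (10 μM) added for 5 h. Phospho- and total p42/44 MAPK detected by Western blot with HSP90 as loading control. Blots representative of at least three biological replicates.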

[9] = target: T3, Dual specificity mitogen-activated protein kinase kinase 6 (Homo sapiens); assay: Inhibition of human wild type partial length MEK6 (K36 to D344 residues) expressed in bacterial expression system at 1 uM measured by Kinomescan assay
Cytochrome P450 1A2 = Cytochrome P450 1A2 (Homo sapiens, UniProt P05177); assay: Inhibition of CYP1A2 (unknown origin); type: ADME
[10] = target: Dual specificity mitogen-activated protein kinase kinase 1 (Homo sapiens) (UniProt Q02750); assay: Inhibition of human MEK1 in human HPAF-II cells assessed as decrease of p42/44 MAPK phosphorylation in presence of U0126 at 10 uM measured after 5 hrs by Westren blot assay; type: cell-based; summary of the method: as §3
[11] = target: Dual specificity mitogen-activated protein kinase kinase 1 (Homo sapiens) (UniProt Q02750); assay: Inhibition of human MEK1 in human HEK293T cells assessed as reversal of anisomycin-induced decrease of p42/44 MAPK phosphorylation at 100 uM measured after 5 hrs by Western blot assay; type: cell-based
Summary of the method: (§4)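 HEK293T cells pretreated with anisomycin (3 μg/mL) for 45 min, then given inhibitor (100 μM) for 5 h. Phospho- and total p42/44 MAPK and p38 MAPK, plus MEK7, detected by Western blot with HSP90 as loading control. Blots representative of at least three biological replicates.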

Cytochrome P450 3A4 = Cytochrome P450 3A4 (Homo sapiens, UniProt P08684); assay: Inhibition of CYP3A4 (unknown origin); type: ADME
Cytochrome P450 3A5 = Cytochrome P450 3A5 (Homo sapiens, UniProt P20815); assay: Inhibition of CYP3A5 (unknown origin); type: ADME
[12] = target: T4, Dual specificity mitogen-activated protein kinase kinase 3 (Homo sapiens) (UniProt P46734); assay: Inhibition of human MEK3 in human HEK293T cells assessed as inhibition of anisomycin-induced p38 MAPK phosphorylation at 100 uM measured after 5 hrs by Western blot assay; type: cell-based; summary of the method: as §4
T4 sequence (whole entry): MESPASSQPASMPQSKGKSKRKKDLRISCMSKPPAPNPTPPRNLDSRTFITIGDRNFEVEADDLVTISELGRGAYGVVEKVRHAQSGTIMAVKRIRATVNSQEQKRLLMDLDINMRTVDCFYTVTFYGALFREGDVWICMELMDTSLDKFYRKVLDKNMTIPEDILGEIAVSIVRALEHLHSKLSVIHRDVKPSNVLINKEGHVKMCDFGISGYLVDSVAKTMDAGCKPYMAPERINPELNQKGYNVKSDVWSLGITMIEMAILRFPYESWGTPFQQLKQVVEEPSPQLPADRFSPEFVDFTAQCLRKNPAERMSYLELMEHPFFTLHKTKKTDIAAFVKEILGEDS

[13] = target: Dual specificity mitogen-activated protein kinase kinase 2 (Homo sapiens) (UniProt P36507); assay: Inhibition of human MEK2 in human HPAF-II cells assessed as decrease of p42/44 MAPK phosphorylation in presence of U0126 at 10 uM measured after 5 hrs by Westren blot assay; type: cell-based
[14] = target: T4, Dual specificity mitogen-activated protein kinase kinase 3 (Homo sapiens); assay: Inhibition of human wild type full length MEK3 (M1 to S318) expressed in mammalian expression system at 10 uM measured by Kinomescan assay; summary of the method: as §2
[15] = target: Dual specificity mitogen-activated protein kinase kinase 1 (Homo sapiens) (UniProt Q02750); assay: Inhibition of human MEK1 in human MIA PaCa-2 cells assessed as decrease of p42/44 MAPK phosphorylation in presence of U0126 at 10 uM measured after 5 hrs by Westren blot assay; type: cell-based; summary of the method: as §3
Cytochrome P450 2C19 = Cytochrome P450 2C19 (Homo sapiens, UniProt P33261); assay: Inhibition of CYP2C19 (unknown origin); type: ADME
[16] = target: T3, Dual specificity mitogen-activated protein kinase kinase 6 (Homo sapiens); assay: Inhibition of human MEK6 in human HEK293T cells assessed as inhibition of anisomycin-induced p38 MAPK phosphorylation at 100 uM measured after 5 hrs by Western blot assay; type: cell-based; summary of the method: as §4
MIA PaCa-2 [17] = assay: Antiproliferative activity against human MIA PaCa-2 cells assessed as inhibition of cell proliferation in presence of […] at 10 uM measured after 72 hrs; type: functional, cell-based
Summary of the method: (§5)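 CD18 or MiaPaCa2 cells (~30,000) treated for 72 h with DMSO, U0126 (1 or 5 μM), MEK4 inhibitor (10 μM), or the combination. Cells trypsinized and counted, with counts normalized to DMSO; two-way ANOVA. Interaction expressed as CDI = AB/(A × B) from the normalized ratios, mean ± SEM of three biological replicates.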

[18] = target: Dual specificity mitogen-activated protein kinase kinase 2 (Homo sapiens) (UniProt P36507); assay: Inhibition of human MEK2 in human HEK293T cells assessed as reversal of anisomycin-induced decrease of p42/44 MAPK phosphorylation at 100 uM measured after 5 hrs by Western blot assay; type: cell-based; summary of the method: as §4
[19] = target: T1, Dual specificity mitogen-activated protein kinase kinase 5 (Homo sapiens); assay: Inhibition of human wild type partial length MEK5 (L98 to P448 residues) expressed in mammalian expression system at 10 uM measured by Kinomescan assay; summary of the method: as §2
[20] = target: Mitogen-activated protein kinase 9 (Homo sapiens) (UniProt P45984); assay: Inhibition of wild type full length human JNK2 (M1 to Q382 residues) expressed in mammalian expression system at 10 uM measured by Kinomescan assay; summary of the method: as §2
[21] = target: T4, Dual specificity mitogen-activated protein kinase kinase 3 (Homo sapiens); assay: Inhibition of human wild type full length MEK3 (M1 to S318) expressed in mammalian expression system at 1 uM measured by Kinomescan assay
MIA PaCa-2 [22] = assay: Antiproliferative activity against human MIA PaCa-2 cells assessed as inhibition of cell proliferation measured after 72 hrs; type: functional, cell-based; summary of the method: as §1
HPAF-II [23] = assay: Antiproliferative activity against human HPAF-II cells assessed as inhibition of cell proliferation in presence of […] at 10 uM measured after 72 hrs; type: functional, cell-based; summary of the method: as §5
[24] = target: Mitogen-activated protein kinase 10 (Homo sapiens) (UniProt P53779); assay: Inhibition of wild type partial length human JNK3 (V28 to Q422 residues) expressed in mammalian expression system at 10 uM measured by Kinomescan assay; summary of the method: as §2
[25] = target: Mitogen-activated protein kinase 3 (Homo sapiens) (UniProt P27361); assay: Inhibition of wild type full length human ERK1 (M1 to P397 residues) expressed in bacterial expression system at 10 uM measured by Kinomescan assay; summary of the method: as §2
[26] = target: T2, Dual specificity mitogen-activated protein kinase kinase 7 (Homo sapiens); assay: Inhibition of human wild type full length MEK7 (M1 to R417 residues) expressed in mammalian expression system at 1 uM measured by Kinomescan assay
Cytochrome P450 2C9 = Cytochrome P450 2C9 (Homo sapiens, UniProt P11712); assay: Inhibition of CYP2C9 (unknown origin); type: ADME
[27] = target: RAF proto-oncogene serine/threonine-protein kinase (Homo sapiens) (UniProt P04049); assay: Inhibition of wild type partial length human RAF(I330 to T640 residues) expressed in bacterial expression system at 10 uM measured by Kinomescan assay; summary of the method: as §2
[28] = Metabolic stability in human liver microsomes assessed as half life by microsome assay; type: ADME

Dual specificity mitogen-activated protein kinase kinase 1 (Homo sapiens), sequence (Q02750 whole entry): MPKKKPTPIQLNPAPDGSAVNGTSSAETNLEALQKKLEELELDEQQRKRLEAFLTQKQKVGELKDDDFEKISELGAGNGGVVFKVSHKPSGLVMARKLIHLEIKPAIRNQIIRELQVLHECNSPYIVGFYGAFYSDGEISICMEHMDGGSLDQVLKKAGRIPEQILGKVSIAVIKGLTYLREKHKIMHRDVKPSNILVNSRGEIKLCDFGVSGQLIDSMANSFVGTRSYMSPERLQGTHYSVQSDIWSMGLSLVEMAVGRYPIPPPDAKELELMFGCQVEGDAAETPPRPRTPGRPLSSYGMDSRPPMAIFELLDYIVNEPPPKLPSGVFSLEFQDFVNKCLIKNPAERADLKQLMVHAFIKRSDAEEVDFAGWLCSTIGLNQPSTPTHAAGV
Dual specificity mitogen-activated protein kinase kinase 2 (Homo sapiens), sequence (P36507 whole entry, the tested form may be a part): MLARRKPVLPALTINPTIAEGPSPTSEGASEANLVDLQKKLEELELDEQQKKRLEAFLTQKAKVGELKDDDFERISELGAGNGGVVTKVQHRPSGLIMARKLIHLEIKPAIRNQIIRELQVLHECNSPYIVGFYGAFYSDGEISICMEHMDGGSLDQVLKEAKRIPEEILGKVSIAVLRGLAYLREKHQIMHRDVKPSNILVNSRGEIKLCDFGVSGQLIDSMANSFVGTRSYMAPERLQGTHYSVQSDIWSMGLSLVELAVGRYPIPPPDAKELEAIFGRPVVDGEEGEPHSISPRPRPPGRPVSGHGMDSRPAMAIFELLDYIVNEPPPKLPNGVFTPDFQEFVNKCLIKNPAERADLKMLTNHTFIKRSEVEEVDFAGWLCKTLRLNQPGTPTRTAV
Cytochrome P450 2D6, sequence (P10635 whole entry, the tested form may be a part): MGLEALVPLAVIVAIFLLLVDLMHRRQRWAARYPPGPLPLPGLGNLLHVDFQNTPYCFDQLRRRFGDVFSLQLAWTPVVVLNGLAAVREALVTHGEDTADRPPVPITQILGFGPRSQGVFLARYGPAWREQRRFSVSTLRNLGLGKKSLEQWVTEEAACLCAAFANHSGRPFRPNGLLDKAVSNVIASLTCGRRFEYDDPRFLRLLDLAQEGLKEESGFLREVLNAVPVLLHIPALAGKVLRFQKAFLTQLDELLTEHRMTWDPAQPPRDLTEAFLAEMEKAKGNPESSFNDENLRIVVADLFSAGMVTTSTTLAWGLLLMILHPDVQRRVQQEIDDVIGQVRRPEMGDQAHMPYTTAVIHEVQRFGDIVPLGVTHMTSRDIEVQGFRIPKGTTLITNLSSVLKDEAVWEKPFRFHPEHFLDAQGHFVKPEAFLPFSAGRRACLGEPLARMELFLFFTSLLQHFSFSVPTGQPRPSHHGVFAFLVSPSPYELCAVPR
Cytochrome P450 3A4, sequence (P08684 whole entry): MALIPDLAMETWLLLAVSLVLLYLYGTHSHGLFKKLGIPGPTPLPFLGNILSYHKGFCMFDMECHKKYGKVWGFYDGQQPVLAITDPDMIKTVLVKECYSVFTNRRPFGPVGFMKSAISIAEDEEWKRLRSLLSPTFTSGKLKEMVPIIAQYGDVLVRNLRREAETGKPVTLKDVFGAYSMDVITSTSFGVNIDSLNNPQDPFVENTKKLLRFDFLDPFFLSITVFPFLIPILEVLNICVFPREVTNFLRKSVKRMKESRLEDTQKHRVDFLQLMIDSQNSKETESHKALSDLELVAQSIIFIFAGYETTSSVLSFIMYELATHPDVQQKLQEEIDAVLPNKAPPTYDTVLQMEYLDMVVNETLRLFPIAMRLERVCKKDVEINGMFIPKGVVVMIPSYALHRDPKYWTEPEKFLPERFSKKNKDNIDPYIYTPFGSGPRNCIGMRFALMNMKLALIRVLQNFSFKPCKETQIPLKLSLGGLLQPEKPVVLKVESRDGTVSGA
Mitogen-activated protein kinase 8 (Homo sapiens), sequence (P45983 whole entry, the tested form may be a part): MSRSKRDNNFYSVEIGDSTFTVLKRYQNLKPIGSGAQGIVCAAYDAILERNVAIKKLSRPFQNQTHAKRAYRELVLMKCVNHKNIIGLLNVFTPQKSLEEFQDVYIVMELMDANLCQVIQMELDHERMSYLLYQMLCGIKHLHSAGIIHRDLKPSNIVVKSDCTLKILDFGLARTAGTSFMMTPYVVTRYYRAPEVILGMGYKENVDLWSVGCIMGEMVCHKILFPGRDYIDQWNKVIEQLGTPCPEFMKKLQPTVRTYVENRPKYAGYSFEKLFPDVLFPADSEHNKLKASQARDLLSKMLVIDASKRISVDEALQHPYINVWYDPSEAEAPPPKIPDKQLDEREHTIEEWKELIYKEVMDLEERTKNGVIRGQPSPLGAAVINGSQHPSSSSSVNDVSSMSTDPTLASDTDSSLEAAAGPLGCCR
Mitogen-activated protein kinase 9 (Homo sapiens), sequence (P45984 whole entry, looked up, the tested form may be a part): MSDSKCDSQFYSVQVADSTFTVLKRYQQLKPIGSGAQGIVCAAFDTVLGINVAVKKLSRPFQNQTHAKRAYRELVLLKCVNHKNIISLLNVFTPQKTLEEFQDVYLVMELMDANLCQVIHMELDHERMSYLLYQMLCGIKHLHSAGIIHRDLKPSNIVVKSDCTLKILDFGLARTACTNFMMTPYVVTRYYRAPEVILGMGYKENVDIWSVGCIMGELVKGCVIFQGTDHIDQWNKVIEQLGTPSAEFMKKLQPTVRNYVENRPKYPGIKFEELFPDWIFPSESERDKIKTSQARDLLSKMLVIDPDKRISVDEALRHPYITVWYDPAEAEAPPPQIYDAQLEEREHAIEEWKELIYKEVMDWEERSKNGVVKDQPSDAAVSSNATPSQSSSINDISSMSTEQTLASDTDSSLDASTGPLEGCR
Mitogen-activated protein kinase 10 (Homo sapiens), sequence (P53779 whole entry, the tested form may be a part): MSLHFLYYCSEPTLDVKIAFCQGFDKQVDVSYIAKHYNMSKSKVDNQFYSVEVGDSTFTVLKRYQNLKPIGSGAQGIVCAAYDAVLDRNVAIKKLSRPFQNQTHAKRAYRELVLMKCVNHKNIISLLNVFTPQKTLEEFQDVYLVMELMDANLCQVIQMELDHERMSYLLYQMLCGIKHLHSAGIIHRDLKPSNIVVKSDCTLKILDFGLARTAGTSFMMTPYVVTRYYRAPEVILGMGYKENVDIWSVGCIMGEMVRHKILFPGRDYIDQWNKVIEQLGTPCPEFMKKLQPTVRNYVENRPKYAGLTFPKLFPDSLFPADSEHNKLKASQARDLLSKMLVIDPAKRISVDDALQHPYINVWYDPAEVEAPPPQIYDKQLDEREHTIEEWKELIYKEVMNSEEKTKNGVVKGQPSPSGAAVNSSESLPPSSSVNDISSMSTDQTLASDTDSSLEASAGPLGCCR
Cytochrome P450 1A2, sequence (P05177 whole entry): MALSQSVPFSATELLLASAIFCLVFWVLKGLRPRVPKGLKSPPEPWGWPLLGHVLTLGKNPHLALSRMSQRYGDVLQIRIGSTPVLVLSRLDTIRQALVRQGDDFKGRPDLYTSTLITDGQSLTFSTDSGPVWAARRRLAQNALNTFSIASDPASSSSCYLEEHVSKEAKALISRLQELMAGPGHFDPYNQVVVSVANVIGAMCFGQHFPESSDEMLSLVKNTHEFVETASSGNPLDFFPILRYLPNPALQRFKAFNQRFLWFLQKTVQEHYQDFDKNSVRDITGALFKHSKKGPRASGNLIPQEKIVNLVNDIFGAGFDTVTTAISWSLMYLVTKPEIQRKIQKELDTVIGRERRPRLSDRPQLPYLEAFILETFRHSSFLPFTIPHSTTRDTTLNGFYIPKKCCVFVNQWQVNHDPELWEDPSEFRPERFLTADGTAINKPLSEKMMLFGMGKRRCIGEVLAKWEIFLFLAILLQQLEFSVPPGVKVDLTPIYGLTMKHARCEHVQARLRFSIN
Serine/threonine-protein kinase B-raf (Homo sapiens), sequence (P15056 whole entry): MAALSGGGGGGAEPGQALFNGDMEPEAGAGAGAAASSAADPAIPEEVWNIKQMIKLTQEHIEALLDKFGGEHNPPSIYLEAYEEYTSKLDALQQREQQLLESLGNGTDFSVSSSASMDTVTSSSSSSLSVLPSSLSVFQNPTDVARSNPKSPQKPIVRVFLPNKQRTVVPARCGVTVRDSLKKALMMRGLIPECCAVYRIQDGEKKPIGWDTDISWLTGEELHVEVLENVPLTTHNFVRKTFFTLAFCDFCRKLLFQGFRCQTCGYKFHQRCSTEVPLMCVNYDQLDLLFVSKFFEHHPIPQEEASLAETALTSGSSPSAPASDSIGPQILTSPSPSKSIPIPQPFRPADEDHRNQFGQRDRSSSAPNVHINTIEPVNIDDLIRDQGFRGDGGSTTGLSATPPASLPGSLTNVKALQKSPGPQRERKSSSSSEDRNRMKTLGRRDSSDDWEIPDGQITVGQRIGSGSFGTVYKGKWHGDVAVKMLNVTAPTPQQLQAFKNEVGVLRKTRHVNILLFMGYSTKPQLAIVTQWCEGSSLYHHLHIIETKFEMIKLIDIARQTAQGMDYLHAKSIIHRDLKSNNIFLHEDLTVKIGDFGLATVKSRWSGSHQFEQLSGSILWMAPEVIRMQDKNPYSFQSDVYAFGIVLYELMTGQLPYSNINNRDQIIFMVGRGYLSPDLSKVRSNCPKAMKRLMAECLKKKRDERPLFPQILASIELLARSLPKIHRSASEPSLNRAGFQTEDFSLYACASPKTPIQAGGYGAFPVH
Mitogen-activated protein kinase 3 (Homo sapiens), sequence (P27361 whole entry, the tested form may be a part): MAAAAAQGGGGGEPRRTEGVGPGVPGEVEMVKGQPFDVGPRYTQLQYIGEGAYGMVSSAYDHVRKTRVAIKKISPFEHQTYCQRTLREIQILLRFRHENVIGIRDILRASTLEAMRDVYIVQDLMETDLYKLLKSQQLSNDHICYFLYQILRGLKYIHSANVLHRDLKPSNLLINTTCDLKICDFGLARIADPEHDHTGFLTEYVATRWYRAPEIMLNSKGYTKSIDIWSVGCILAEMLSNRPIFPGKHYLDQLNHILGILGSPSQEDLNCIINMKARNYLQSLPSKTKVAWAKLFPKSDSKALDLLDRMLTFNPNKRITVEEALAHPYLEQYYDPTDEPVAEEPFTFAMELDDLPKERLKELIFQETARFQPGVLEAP

SMILES: NC(=O)c1ccc(NS(=O)(=O)c2cccc(-c3n[nH]c4cc(F)ccc34)c2)cc1
- inhibition (INH) (Cytochrome P450 2D6): Active
- inhibition [1]: 87%
- inhibition [2]: inactive
- Activity (HPAF-II [3]): Active
- inhibition [4]: 99%
- inhibition [5]: Active
- inhibition [6]: 97%
- inhibition [7]: inactive
- inhibition [8]: Active
- inhibition [9]: 48%
- inhibition (INH) (Cytochrome P450 1A2): Active
- inhibition [10]: Active
- inhibition [11]: Active
- inhibition (INH) (Cytochrome P450 3A4): Not Active
- inhibition (INH) (Cytochrome P450 3A5): Not Active
- inhibition [12]: inactive
- inhibition [13]: Active
- inhibition [14]: 99%
- inhibition [15]: Active
- inhibition (INH) (Cytochrome P450 2C19): Active
- inhibition [16]: inactive
- Activity (MIA PaCa-2 [17]): Active
- inhibition [18]: Active
- inhibition [19]: 99%
- inhibition [20]: Active
- inhibition [21]: 86%
- Activity (MIA PaCa-2 [22]): Active
- Activity (HPAF-II [23]): Active
- inhibition [24]: Active
- inhibition [25]: inactive
- inhibition [26]: 74%
- inhibition (INH) (Cytochrome P450 2C9): Active
- inhibition [27]: inactive
- half-life [28]: > 3.08 h
